Active and inactive are the calls of the source. Unless noted, the rule behind the calls is not given here.

Series [1] can be described thus: Cytotoxicity against CpG-stimulated BALB/c mouse BMDM assessed as loss of cell viability at 5 ug/mL preincubated for 18 hrs followed by CpG challenge measured after 24 hrs by 7-AAD staining-based flow cytometric analysis. The essentials: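 BALB/c bone marrow macrophages (2 × 10^5/well) were rested 24 h in complete RPMI, then given 5 μg/mL compound for 18 h. Cells were stained with 7-AAD for 10 min on ice and the dead fraction read by flow cytometry. One experiment is representative of two.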

For series [2], the system named is Mus musculus. As to the kind of experiment: Antiinflammatory activity in DBA/1 mouse collagen-induced arthritis model assessed as reduction in number of PMA/ionomycin-stimulated CD4+ T cells expressing IL-17 at 50 ug/kg, sc administered 2 days prior to collagen challenge continued till day 21 post collagen challenge by flow cytometric analysis relative to control. The following applies: T-cell. It is filed as functional, organism-based. The essentials:
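CIA mice given test agent (1 μg/dose) or PBS subcutaneously on days −2, 0 and 21. Draining lymph node cells (10^6/mL) in complete RPMI were stimulated ± 50 ng/mL PMA plus 500 ng/mL ionomycin, with 10 μg/mL brefeldin A for 5 h at 37 °C. Cells were surface-stained for CD4, CD8 and γδ, fixed and permeabilized, then stained for intracellular IFNγ and IL-17A. Gating used isotype controls. Cell numbers per individual mouse; naive n = 7, treated groups n = 13.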

The subject of series [3] is Mus musculus. Kind of series: Antiinflammatory activity in DBA/1 mouse collagen-induced arthritis model assessed as reduction of hind paw width at 50 ug/kg, sc administered 2 days prior to collagen challenge continued till day 21 post collagen challenge. The series is classed as functional, organism-based. The gist of the method:
(§1)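 Collagen-induced arthritis mice were dosed subcutaneously (1 μg/dose) or given PBS on days −2, 0 and 21. Arthritis was scored clinically and hind paw width measured. Incidence was the % of mice with severity score ≥2 (cumulative) or ≥4 (high score). Results are mean ± SEM. Scores n = 13 per group, pooled from two experiments; paw width n = 7, from a single experiment.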

In series [4] the target is T1, Toll-like receptor 9 (Mus musculus) (UniProt Q9EQU3).
T1 sequence (whole entry): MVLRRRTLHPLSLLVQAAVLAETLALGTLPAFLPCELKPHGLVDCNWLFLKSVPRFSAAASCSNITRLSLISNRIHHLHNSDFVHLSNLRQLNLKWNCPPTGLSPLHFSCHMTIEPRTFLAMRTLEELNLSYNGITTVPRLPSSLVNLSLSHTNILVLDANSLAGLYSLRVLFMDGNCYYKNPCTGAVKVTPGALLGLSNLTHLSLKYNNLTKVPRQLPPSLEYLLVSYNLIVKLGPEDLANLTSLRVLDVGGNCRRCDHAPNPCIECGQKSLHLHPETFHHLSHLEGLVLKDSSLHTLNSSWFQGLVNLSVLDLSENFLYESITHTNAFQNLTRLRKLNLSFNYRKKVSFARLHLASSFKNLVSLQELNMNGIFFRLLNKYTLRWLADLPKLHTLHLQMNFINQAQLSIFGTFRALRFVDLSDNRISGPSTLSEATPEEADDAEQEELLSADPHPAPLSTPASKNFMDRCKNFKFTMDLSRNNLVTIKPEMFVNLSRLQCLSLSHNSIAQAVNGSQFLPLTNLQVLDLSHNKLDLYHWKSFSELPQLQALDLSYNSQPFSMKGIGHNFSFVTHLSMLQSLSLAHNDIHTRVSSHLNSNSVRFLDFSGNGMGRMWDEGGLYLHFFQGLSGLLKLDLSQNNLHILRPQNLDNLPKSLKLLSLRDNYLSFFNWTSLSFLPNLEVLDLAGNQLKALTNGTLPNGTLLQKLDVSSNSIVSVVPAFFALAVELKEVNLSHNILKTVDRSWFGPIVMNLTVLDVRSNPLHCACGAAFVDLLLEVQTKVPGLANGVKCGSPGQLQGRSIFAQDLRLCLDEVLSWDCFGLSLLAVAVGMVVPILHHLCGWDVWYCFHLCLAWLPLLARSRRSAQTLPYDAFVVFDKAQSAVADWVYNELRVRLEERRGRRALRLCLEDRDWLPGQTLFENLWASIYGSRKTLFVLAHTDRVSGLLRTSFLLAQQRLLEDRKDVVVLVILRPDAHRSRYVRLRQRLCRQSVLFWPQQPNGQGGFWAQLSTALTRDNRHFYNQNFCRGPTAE
Kind of series: Inhibition of TLR9-mediated NFkappaB p65 activation in CpG-stimulated BALB/c mouse BMDM at 5 ug/ml preincubated for 18 hrs followed by CpG challenge measured after 1 hr by TransAM ELISA. The essentials: (§2)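 Bone marrow macrophages (4 × 10^6/well) had their medium changed after 24 h, were pretreated with compounds at 5 μg/mL for 18 h, then stimulated for 1 h with 100 ng/mL LPS, 10 ng/mL BLP or 1 μM CpG. Activated NFκB p65 in nuclear extracts was measured by TransAM ELISA in duplicate.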

Series [5] is filed under the species Mus musculus. Kind of series: Inhibition of TLR4/IL-1R in BALB/c mouse BMDM assessed as downregulation of LPS-stimulated MyD88 protein expression at 1 ug/mL after 20 hrs by Western blotting analysis relative to control. The gist of the method: (§3)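 Bone marrow macrophages were treated 20 h with medium, compound (1 or 5 μg/mL) or LPS (100 ng/mL) and lysed in modified RIPA buffer. Protein (30 μg) was separated on Bis-Tris gels, and MyD88 and GAPDH were detected by Western blot with ECL. Densitometric MyD88:GAPDH ratio was normalized to the RPMI value, from six analyses.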

Series [6] concerns Mus musculus. Kind of series: Antiinflammatory activity in DBA/1 mouse collagen-induced arthritis model assessed as reduction of high disease scores at 50 ug/kg, sc administered 2 days prior to collagen challenge continued till day 21 post collagen challenge. The series is classed as functional, organism-based. The gist of the method:
as §1

Series [7] is filed under the species Mus musculus. As to the kind of experiment: Inhibition of TLR4/IL-1R in BALB/c mouse BMDM assessed as downregulation of LPS-stimulated MyD88 protein expression at 5 ug/mL after 20 hrs by Western blotting analysis relative to control. The essentials: as §3
The target in series [8] is T2, TLR2/TLR6 (Mus musculus) (UniProt Q9QUN7+Q9EPW9). Kind of series: Inhibition of TLR2/6 in BALB/c mouse BMDM assessed as downregulation of BLP-stimulated IL-12p40 level at 5 ug/ml preincubated for 18 hrs followed by BLP challenge measured after 24 hrs by ELISA relative to control. It is filed as protein-complex assay. The essentials:
(§4)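 BALB/c male bone marrow macrophages were differentiated 7 days with L929 supernatant (≥99% CD11b+/F4/80+). Cells were plated at 2 × 10^5/well in triplicate, rested overnight, and given compounds at 5 μg/mL for 18 h. They were then stimulated with 100 ng/mL S. minnesota LPS, 10 ng/mL Pam3CSK4 (BLP) or 0.01 μM CpG for 24 h. Supernatant IL-12p40 and IL-6 were measured by ELISA (sensitivity 16 pg/mL).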

Series [9] addresses T2, TLR2/TLR6 (Mus musculus). As to the kind of experiment: Inhibition of TLR2/6-mediated NFkappaB p65 activation in BLP-stimulated BALB/c mouse BMDM at 5 ug/ml preincubated for 18 hrs followed by BLP challenge measured after 1 hr by TransAM ELISA. It is filed as protein-complex assay. The gist of the method:
as §2

The target in series [10] is T2, TLR2/TLR6 (Mus musculus). Kind of series: Inhibition of TLR2/6 in BALB/c mouse BMDM assessed as downregulation of BLP-stimulated IL-6 level at 5 ug/ml preincubated for 18 hrs followed by BLP challenge measured after 24 hrs by ELISA relative to control. It is filed as protein-complex assay. The essentials: as §4

`CN(C)CCS(=O)(=O)Cc1ccc(Br)cc1`: the Activity entry in series [1] was “Non-toxic”. For the same compound, the outcome in [2], in [3] and in series [6] was Active. Further, the inhibition entry in series [4], in series [8] and in series [9] was “Active” each time. Besides, the fold change (FC) worked out at 1.09 in series [5] and 0.736 in series [7]. Further, the inhibition entry in [10] was “inactive”.

The values are drawn from ChEMBL document CHEMBL3108700, “Designing anti-inflammatory drugs from parasitic worms: a synthetic small molecule analogue of the Acanthocheilonema viteae product ES-62 prevents development of collagen-induced arthritis” (J Med Chem, 2013).
